The sample as a whole holds a higher share of hits than the screen did.
ABCB1 inh = human ABCB1 inhibition, ABCG2 as counter-screen | P08183 | CCRF-Adr cells, JC-1 efflux, flow cytometry | inhibition, % at 6.6 µM | 190,000 compounds, 0.067% hits; in the data active means inhibition above about 40%;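 further: 0% = vehicle and 100% = reference inhibitor; higher value means more JC-1 retained so stronger ABCB1 efflux block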
FLuc inh counter = Photinus pyralis luciferase inhibition counter-screen. P08659. ATPLite firefly luciferase biochemical luminescence, 10 min. inhibition, % at 10 µM. 200,000 compounds, 1.5% hits. AID 1006;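 active means inhibition above about 50% when tested at 10 µM, limit read from the data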
ABCG2 inh = human ABCG2 inhibition, ABCB1 as counter-screen. 190,000 compounds, 0.1% hits. inhibition, % at 6.6 µM. IgMXP3 cells, JC-1 efflux, flow cytometry. Q9UNQ0. AID 1325;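 active means inhibition above 80%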;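 further: 0% = DMSO and 100% = nicardipine control wells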
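Times: 10 min at 25 °C | Test system: Two drug-resistant human cell lines, ABCG2 and ABCB1 | Quantity: 3 million cells/mL final, two lines in 1:1 ratio | Signal: Flow cytometry, 530 nm JC-1 signal | Dosing: Compound at 6.6 µM | Controls: Nicardipine and DMSO wells | Reagent: JC-1 as fluorescent efflux pump substrate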
ABCB6 inh 2 = inhibitors of human ABC transporter ABCB6 | K562-ABCB6 porphyrin accumulation, flow cytometry, 1 h; active compounds read low | 360,000 compounds, 0.19% hits | fluorescence ratio to DMSO, % at 10 µM | AID 602162;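 active means fluorescence ratio to DMSO below 75%, the collection mean minus 3 SD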;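 further: signal is porphyrin accumulated inside mitochondria; 100% equals median channel fluorescence of DMSO control wells; lower ratio means ABCB6 inhibition with less porphyrin fluorescence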
Diaph act CS = activates diaphorase or chemically reduces, flagging diaphorase assay artifacts. Diaphorase/resazurin coupled assay, resorufin fluorescence, 16 min; active compounds read high; 1 = vehicle wells, 0 = NADH-free wells. 190,000 compounds, 0.005% hits. activation factor at 20 µM. AID 1229;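 active means diaphorase activity raised at least twofold by the compound at 20 µM; inactive means activation factor below 2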
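Test system: Clostridium kluyveri diaphorase, purified enzyme; input: enzyme 0.07 U/mL final; buffer or medium: 50 mM HEPES pH 7.4 with 4.542 mM MgCl2, 0.005% Tween 20; also added: 0.114 mM NADH and 0.1 mM resazurin, final amounts; schedule: 16 min enzyme reaction, ambient temperature; technique: fluorescence of resorufin, 544 nm excitation, 590 nm emission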
FLuc stim CS = affects firefly luciferase, flagging false hits in luciferase stimulation screens; ATPlite luciferase biochemical, luminescence, 10 min; 0 = ATP-free wells, 1 = DMSO control; activation factor at 10 µM; 200,000 tested, under 10 active;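 active means luciferase activation factor, scaled between plate controls, of at least 2 with compound at 10 µM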
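Assay system: Luciferase/luciferin reagent mix; Medium: PBS as buffer for the ATP substrate; Dosing: test compounds dosed from 2 mM stocks in 100% DMSO; Times: 10 min, room temperature; Signal: luminescence from luciferase reaction; Read-out: luciferase activation; Controls: No-ATP low control, compound-free enzyme-plus-ATP high control.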
ABCB6 inh CP1 = blocks the human ABCB6 transporter; shares compounds with ABCB6 inh 2; AID 602430; 700 tested, under 10 active; K562-ABCB6 porphyrin accumulation, flow cytometry, 1 h; active compounds read low; ratio response (% of DMSO), % at 10 µM;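 active means repeat-averaged ratio response below 75% of DMSO, the collection mean minus 3 SD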;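 further: median porphyrin fluorescence at 575 nm with 488 nm excitation from mitochondria; lower ratio means less porphyrin signal so ABCB6 inhibition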
An asterisk follows results filed as active.

`C[C@H](CO)N1C[C@H](C)[C@@H](CN(C)C(=O)NC2CCCCC2)Oc2c(NC(=O)Cc3ccccc3)cccc2C1=O` gave ABCB6 inh 2 101.
`COc1ccc(-n2nc(C(=O)NCC3CCCO3)c3ccccc3c2=O)cc1` (centres undefined) gave ABCB6 inh 2 16* and ABCB6 inh CP1 99.
For Fc1ccc(N=C2NN=C(c3cc(F)ccc3F)CS2)cc1 the results were ABCB1 inh -1, FLuc inh counter -4, ABCG2 inh -4, ABCB6 inh 2 106, Diaph act CS 0.8 and FLuc stim CS 1.
CCc1ccccc1NC(=O)c1cc(=O)c2ccccc2o1 was read as ABCB1 inh 0, FLuc inh counter -4, ABCG2 inh 1, ABCB6 inh 2 67*, Diaph act CS 1, FLuc stim CS 1 and ABCB6 inh CP1 101.
COc1ccccc1Cc1c(C2CCCCC2)nc2ccc(Br)cn12 was read as ABCB6 inh 2 109.
For CC1(C(=O)N2CCN(C(=O)c3ccco3)CC2)CCN1Cc1ccccc1OC(F)F (centres undefined) the results were ABCB6 inh 2 70* and ABCB6 inh CP1 99.
Screening CCOc1ccc(NC(=O)C(=O)NCCN2CCN(S(=O)(=O)c3ccccc3)CC2)cc1 returned ABCB6 inh 2 104.
`O=S(=O)(NCC1CCCO1)c1cc(Cl)ccc1Br` (centres undefined) gave ABCB1 inh 1, FLuc inh counter -6, ABCG2 inh 1, ABCB6 inh 2 24*, Diaph act CS 0.8, FLuc stim CS 1.1 and ABCB6 inh CP1 100.
Screening O=C(Nc1cccnc1)C1Cc2c(-c3ccco3)ccnc2O1 (centres undefined) returned ABCB6 inh 2 74* and ABCB6 inh CP1 97.
Screening Cc1cc(NC(=O)c2cccc(S(=O)(=O)N3CCCCCC3)c2)no1 returned ABCB1 inh 0, FLuc inh counter -3, ABCG2 inh 0, ABCB6 inh 2 70*, Diaph act CS 1, FLuc stim CS 1 and ABCB6 inh CP1 99.
`CCn1cc(C(=O)NCc2ccc(OC)cc2)c(=O)c2ccc(C)nc21` gave ABCB6 inh 2 99.
For CN(C(=O)CSc1nnc(Nc2ccccc2)s1)c1c(N)n(Cc2ccccc2)c(=O)[nH]c1=O the results were ABCB1 inh 0, FLuc inh counter -4, ABCG2 inh -1, ABCB6 inh 2 90, Diaph act CS 0.9 and FLuc stim CS 1.
COc1ccc(NC(=O)C2Cc3c(-c4cccc(F)c4)ccnc3O2)cc1OC (centres undefined) was read as ABCB6 inh 2 69* and ABCB6 inh CP1 103.
COc1ccc2c(c1OC)C(=O)N(c1ccc3c(c1)CCC3)C2=O was read as ABCB1 inh 1, FLuc inh counter -2, ABCG2 inh 2, ABCB6 inh 2 63*, Diaph act CS 0.9, FLuc stim CS 1 and ABCB6 inh CP1 98.
For COc1cc(SC)ccc1C(=O)OCC(=O)N1CCN(C(C)=O)CC1 the results were ABCB6 inh 2 97.
O=C(c1ccc(COc2ccc(Cl)cc2)o1)N1N=C(C(F)F)CC1(O)C(F)F (centres undefined) was read as ABCB1 inh 5, FLuc inh counter -5, ABCG2 inh 13, ABCB6 inh 2 95, Diaph act CS 0.8, FLuc stim CS 1.1 and ABCB6 inh CP1 101.
Cc1ccc(S(=O)(=O)N2CCN(C(=O)NCc3ccc(C(=O)O)cc3)CC2)cc1 was read as ABCB6 inh 2 99.
For O=C1N(CCCCN2C(=O)C3(OCCO3)c3ccccc32)c2ccccc2C12OCCO2 the results were ABCB1 inh -5, FLuc inh counter -10, ABCG2 inh -7, ABCB6 inh 2 104, Diaph act CS 0.8 and FLuc stim CS 1.1.
Screening COc1cc(C(=O)Nc2cccc(NC(=O)c3cccs3)c2)cc(OC)c1OC returned ABCB6 inh 2 96.
Screening O=C(COc1ccccc1)N1CCN(C(=O)COc2ccccc2)CC1 returned ABCB6 inh 2 68* and ABCB6 inh CP1 99.
`COC(=O)C1CCN(S(=O)(=O)c2c[nH]c(=O)[nH]c2=O)CC1` gave ABCB6 inh 2 94 and ABCB6 inh CP1 99.
Screening CCOc1ccc(CCNC(=O)CCCn2c(=O)c3cccn3c3cccnc32)cc1OCC returned ABCB6 inh 2 102.
Screening Cc1c(C(=O)Nc2ccc(Cl)cc2)c2ccccn2c1CCc1ccncc1 returned ABCB1 inh 6, FLuc inh counter 16, ABCG2 inh 8, ABCB6 inh 2 107, Diaph act CS 1.1 and FLuc stim CS 0.8.
N#Cc1nn(-c2ccccc2)nc1N1CCCCC1 was read as ABCB1 inh 0, FLuc inh counter 0, ABCG2 inh 4, ABCB6 inh 2 69*, Diaph act CS 0.9, FLuc stim CS 1 and ABCB6 inh CP1 95.
`COc1ccc(NC(=O)C2Cc3c(-c4cccc(NC(C)=O)c4)ccnc3O2)cc1` (centres undefined) gave ABCB6 inh 2 102 and ABCB6 inh CP1 103.
O=C(Cc1cccs1)N1CCC(c2nc3c(nnn3Cc3ccccc3)c(=O)[nH]2)CC1 was read as ABCB1 inh 0, FLuc inh counter -3, ABCG2 inh 16, ABCB6 inh 2 99, Diaph act CS 0.9, FLuc stim CS 1 and ABCB6 inh CP1 101.
For COc1ccc(N(CC(=O)NC(C)C)S(=O)(=O)c2ccc(NC(C)=O)cc2)cc1 the results were ABCB1 inh 0, FLuc inh counter -2, ABCG2 inh 5, ABCB6 inh 2 69*, Diaph act CS 0.9, FLuc stim CS 1 and ABCB6 inh CP1 98.
O=c1[nH]c(-c2cccnc2)nc2sc(-c3ccccc3)cc12 was read as ABCB1 inh 1, FLuc inh counter 32, ABCG2 inh 5, ABCB6 inh 2 103, Diaph act CS 0.9 and FLuc stim CS 0.7.
Screening CC1(C(=O)NS(=O)(=O)c2ccc(Cl)s2)CCN1C(=O)C1(c2ccc(Cl)cc2)CCC1 (centres undefined) returned ABCB6 inh 2 95 and ABCB6 inh CP1 100.
For O=C(O)CCCCCNc1nc2ncn(Cc3ccccc3)c2c(=O)[nH]1 the results were ABCB1 inh 0, FLuc inh counter 2, ABCG2 inh 2, ABCB6 inh 2 57*, Diaph act CS 1, FLuc stim CS 1 and ABCB6 inh CP1 100.
For OC(c1ccc(F)cc1)c1nc(/C=C/c2ccccc2)cs1 (centres undefined) the results were ABCB6 inh 2 61* and ABCB6 inh CP1 98.
